ANO1 activ – TMEM16A chloride channel activators or potentiators, primary screen, cell-based, HTS | Anoctamin-1 (Mus musculus), Q8BHY3 | HEK293 TMEM16A/YFP-H148Q/I152L, iodide quench fluorescence; hits give low values | 340,000 compounds, 0.3% hits | B-score at 10 µM;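 active = fluorescence-ratio B-score plate-corrected deviation score at least 3 library SD below zero, with starting fluorescence score within 5 deviations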;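 note: channel opened by trigger with iodide after compound preincubation; score built on the fluorescence ratio of max minus min over baseline; more negative score means more quench and so TMEM16A activation or potentiation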
Kir21 block – inhibitors of mouse Kir2.1 inward-rectifier potassium channel. Inward rectifier potassium channel 2 (Mus musculus), P35561. HEK293-Kir2.1, FluxOR thallium flux fluorescence; hits give low values. B-score at 10 µM. 310,000 compounds, 0.85% hits;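 active = fluorescence ratio B-score at or below minus 3 SD of library scores, with starting-brightness B-score within 2 SD, cut at about -4.2 in these data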;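 note: channel flux triggered by added potassium and thallium sulfate stimulus; B-score of peak minus minimum fluorescence over baseline after thallium stimulus; more negative B-score means stronger Kir2.1 block with less thallium influx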
SR-BI DiI-HDL act – activators of SR-BI mediated DiI-HDL uptake, primary screen, ldlA[mSR-BI] CHO cells, DiI fluorescence; activation, % at 12.5 µM; 320,000 compounds, 0.096% hits; AID 504775, 2011; 3 h; 100 = double the neutral-control signal;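 active = mean replicate activation of at least 60% and every replicate at or above 60%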
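Material: SR-BI-overexpressing, LDLR-lacking CHO cells; schedule: compound exposure 3 h, 37 °C; reagent: DiI-labelled HDL at 10 µg/mL final; technique: bottom-read fluorescence, 550/595 nm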
TMEM16A inh – TMEM16A chloride channel inhibitors, primary screen, cell-based, HTS. AID 588511, 2011. normalized B-score (activity score, 25-100; higher = stronger inhibition) at 10 µM. HEK293 TMEM16A/YFP iodide influx fluorescence, ionomycin. 310,000 compounds, 1.2% hits;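 active = ratio plate-corrected score three or more library SD toward inhibition, starting fluorescence score within five deviations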;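 note: score derived from kinetic fluorescence span divided by baseline fluorescence per well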
SR-BI DiI inh – inhibitors of SR-BI mediated HDL lipid uptake, primary screen, ldlA[mSR-BI] cells, fluorescence, single point | Scavenger receptor class B member 1 (Mus musculus), Q61009 | ldlA[mSR-BI] CHO cells, DiI-HDL uptake fluorescence, 3 h | inhibition, % at 12.5 µM | 320,000 compounds, 0.96% hits | AID 488896, 2010;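 active = mean replicate inhibition of at least 70% and a set share of replicates each scoring 70 or more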
DNA FID counter – compounds displacing fluorescent DNA intercalator, primary screen, artefact control for HCV NS3 helicase inhibitor project, biochemical, FID fluorescence. 290,000 compounds, 0.17% hits. AID 1845, 2009. inhibition, % at 7.9 µM. DNA fluorescent intercalator displacement; in the data active = inhibition above about 37%;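 note: higher means more ethidium bromide displaced from hairpin DNA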
Numbers stand for hits; - = inactive; . = no result shown. Most compounds without a hit are left out; they make up all but 3% or so of the library.

SMILES	ANO1 activ	Kir21 block	SR-BI DiI-HDL act	TMEM16A inh	SR-BI DiI inh	DNA FID counter
CC(C(=O)OCC(=O)N(C)C1(C#N)CCCCC1)N1C(=O)c2ccccc2C1=O (configuration not stated)	-	.	-	.	-	.
CC(C)[C@H](NC(=O)c1ccco1)C(=O)OCC(=O)Nc1cccc(F)c1	-40.7	-	-	-	-	-
CCc1ccc(Nc2cc(C)nc3ncnn23)cc1	-	-	-	-	-	-
Cc1cc2nc3c(=O)n(CCc4ccccc4)c(=O)[nH]c3nc2cc1N	-	-	-	-	-	-
CN(C)CCCn1c(SCC(=O)N2c3ccccc3Sc3ccccc32)nc2ccccc2c1=O	-	-5.21	-	-	-	-
Cc1cc(NC(=O)COC(=O)C2CCN(S(=O)(=O)c3cccc(Cl)c3Cl)CC2)no1	-	-	-	100	-	-
C#CCOCCOCCOCCNc1nc(N2CCN(C(=O)[C@H](CCCCN)n3cc([C@@H](N)CC(C)C)nn3)CC2)nc(N2CCN(C(=O)[C@H](Cc3cc4ccccc4[nH]3)n3cc([C@@H](N)Cc4ccc(O)cc4)nn3)CC2)n1	-	-	-	-	-	76
O=C(CSc1nc(O)cc(=O)[nH]1)N1c2ccccc2CCc2ccccc21	-	-	.	-	.	-
COc1ccccc1CNC(=O)C(Cc1ccccc1)NC(=O)c1ccccc1 (configuration not stated)	-	.	-	.	-	.
Nc1ccc2nc3c(=O)n(CCc4ccccc4)c(=O)[nH]c3nc2c1	-6.58	-	.	-	.	-
O=C(CC(Nc1ccccc1)C(=O)O)c1ccccc1 (configuration not stated)	-	-	-	-	-	.
CCOc1cc(N(CC)CC)ccc1/C=C(/C#N)c1nc2ccccc2[nH]1	-	-	-	-	109	-
COc1ccc(NS(=O)(=O)c2ccc(N3CCOCC3)c(NC(=O)c3ccc(F)cc3)c2)cc1	-	-	-	-	-	-
O=C(N/N=C/c1cc(Cl)c(O)c(Cl)c1)c1cc2c(ccc3ccccc32)o1	-	-	-	100	-	-
CC(C)(CSc1ccccn1)NS(=O)(=O)c1ccccc1	-	-	-	-	-	-
CCN(CC)C(=O)c1ccc(NS(=O)(=O)c2ccc3[nH]c(=O)[nH]c3c2)cc1	-	-	-	-	-	-
O=C(CCCN1C(=O)/C(=C/c2ccc(F)cc2)SC1=S)NCCCn1ccnc1	-	-4.7	-	-	-	-
COc1ccc(C(=O)N/C(=C/c2cccs2)C(=O)NN)cc1OC	-	-	-	-	75	-
C#CCOCCOCCOCCNc1nc(N2CCN(C(=O)[C@H]([C@@H](C)CC)n3cc([C@@H](N)CC(C)C)nn3)CC2)nc(N2CCN(C(=O)[C@H](Cc3cc4ccccc4[nH]3)n3cc([C@@H](N)Cc4ccc(O)cc4)nn3)CC2)n1	.	-	.	-	.	44
OCCNc1nc(Nc2ccccc2)nc(Nc2ccccc2)n1	-	-	-	-	-	-
Cc1ccc(NC(=O)c2cc(=O)c3ccccc3o2)cc1S(=O)(=O)N1CCOCC1	-	-	-	-	-	-
O=C(/C(=C/c1ccccc1)n1cncn1)c1ccc(Cl)cc1Cl	-	-12.6	-	-	-	-
COc1ccc(S(=O)(=O)NCc2ccc(C(=O)NCc3cccnc3)cc2)cc1	.	-	.	-	.	-
C=CCn1c(CSCc2ccc(Cl)cc2)nnc1SCC(=O)NCc1ccccc1	-	-4.8	.	-	-	-
COc1ccc(/C(C)=N/NC(=O)c2ccc(CSc3cccc4cccnc34)cc2)cc1OC	-	-	-	-	90	-
CC(C)N(C)C1=CC(=O)C(N(C)C(C)C)=CC1=O	-	.	-	.	-	.
COc1cc(/C=N/NC(N)=S)ccc1OCC(=O)Nc1ccc(C)c(C)c1	-	-	-	-	73	-
COc1cc(/C=N/Nc2nc(Nc3ccccc3)nc(N3CCOCC3)n2)ccc1OC(=O)c1ccco1	-	-	-	-	72.6	-
NS(=O)(=O)c1ccc(CNC(=O)c2ccc(NS(=O)(=O)c3cccs3)cc2)cc1	-	.	-	.	-	.
CCc1cc(C(=O)NNC(=S)NCc2ccccc2)cs1	-	-	-	-	-	-

Bioassay records: PubChem, several laboratories
